Measurements as given in ChEMBL document CHEMBL1131303, “New cyclooxygenase-2/5-lipoxygenase inhibitors. 2. 7-tert-butyl-2,3-dihydro-3,3-dimethylbenzofuran derivatives as gastrointestinal safe antiinflammatory and analgesic agents: variations of the dihydrobenzofuran ring” (J Med Chem, 1998).
Each block holds one molecule with its values, some of them ahead of it.

What was measured:
Mus musculus [1] = species on record: Mus musculus; experiment: The compound was tested for effective dose for reduction in phenylquinone-induced abdominal constriction; type: functional; settings: Abdomen
How it was run: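 Phenylquinone-induced abdominal constriction assay run as an oral dose-response study. The ED50 was derived from reduction of constrictions.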

Mus musculus [2] = experiment: The compound was tested for reduction in phenylquinone-induced abdominal constriction and is expressed in % reduction at a po (per oral) dose of 70 mg/kg.; type: functional, Abdomen
How it was run: (§1)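 Phenylquinone-induced abdominal constriction analgesia assay. A single oral screening dose of 70 mg/kg was given, and the read-out is percent reduction in constrictions versus control. Tebufelone and naproxen served as reference agents.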

Mus musculus [3] = species on record: Mus musculus; experiment: The compound was tested for reduction in phenylquinone-induced abdominal constriction; type: functional; settings: Abdomen
Rattus norvegicus = experiment: Carrageenan paw edema index (CPE index) as ratio of the reduction in paw volume of tested compound relative to the compound tebufelone at peroral dose of 50 mg/kg.; type: functional; settings: route oral
[4] = target: T1, Prostaglandin G/H synthase 2 (Homo sapiens, UniProt P35354)
T1 sequence (P35354 whole entry): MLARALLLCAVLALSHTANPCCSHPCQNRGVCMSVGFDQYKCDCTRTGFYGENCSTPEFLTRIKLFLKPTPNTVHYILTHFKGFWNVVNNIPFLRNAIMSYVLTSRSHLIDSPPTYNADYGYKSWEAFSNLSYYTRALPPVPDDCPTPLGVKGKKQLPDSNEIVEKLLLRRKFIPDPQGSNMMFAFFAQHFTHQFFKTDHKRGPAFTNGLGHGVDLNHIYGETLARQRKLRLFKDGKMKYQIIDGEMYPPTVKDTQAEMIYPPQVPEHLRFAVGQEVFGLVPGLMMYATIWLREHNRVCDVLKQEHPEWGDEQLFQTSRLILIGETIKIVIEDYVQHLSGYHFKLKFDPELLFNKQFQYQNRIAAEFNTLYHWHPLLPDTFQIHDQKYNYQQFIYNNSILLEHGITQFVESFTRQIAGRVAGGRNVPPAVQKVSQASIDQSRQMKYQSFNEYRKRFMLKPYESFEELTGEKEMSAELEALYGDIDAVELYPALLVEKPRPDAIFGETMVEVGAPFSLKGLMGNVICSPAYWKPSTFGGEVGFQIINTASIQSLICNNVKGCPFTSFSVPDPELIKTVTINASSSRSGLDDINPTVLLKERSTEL

[5] = target: Prostaglandin G/H synthase 1 (Homo sapiens, UniProt P23219); experiment: Inhibition of Prostaglandin G/H synthase 1 (COX-1).
How it was run: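 Isolated human COX-1 enzyme from platelets. Duplicate samples were each tested in duplicate, and IC50 values were determined.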

[6] = target: T2, Polyunsaturated fatty acid 5-lipoxygenase (Rattus norvegicus, UniProt P12527); experiment: Inhibition of 5-lipoxygenase (LOX)in RBL cells; type: cell-based
T2 sequence (P12527 whole entry): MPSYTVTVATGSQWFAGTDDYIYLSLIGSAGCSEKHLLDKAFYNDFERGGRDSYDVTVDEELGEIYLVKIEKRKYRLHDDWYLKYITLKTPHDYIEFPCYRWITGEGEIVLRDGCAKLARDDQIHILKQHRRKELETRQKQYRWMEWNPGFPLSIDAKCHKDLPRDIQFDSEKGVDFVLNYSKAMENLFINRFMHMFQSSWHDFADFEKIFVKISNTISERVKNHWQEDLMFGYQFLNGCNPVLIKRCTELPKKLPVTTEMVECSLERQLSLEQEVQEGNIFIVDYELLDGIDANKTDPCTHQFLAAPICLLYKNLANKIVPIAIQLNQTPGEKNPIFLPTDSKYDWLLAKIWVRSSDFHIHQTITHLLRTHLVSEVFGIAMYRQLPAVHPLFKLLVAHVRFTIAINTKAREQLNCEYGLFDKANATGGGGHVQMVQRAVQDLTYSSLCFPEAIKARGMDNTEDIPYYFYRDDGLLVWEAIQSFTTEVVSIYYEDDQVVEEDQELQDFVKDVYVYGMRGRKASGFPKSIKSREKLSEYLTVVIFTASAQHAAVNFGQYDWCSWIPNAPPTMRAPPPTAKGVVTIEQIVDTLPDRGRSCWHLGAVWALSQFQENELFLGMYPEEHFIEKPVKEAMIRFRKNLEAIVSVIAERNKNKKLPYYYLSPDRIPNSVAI

Mus musculus [7] = experiment: The compound was tested for reduction in phenylquinone-induced abdominal constriction and is expressed in % reduction at a po (per pral) dose of 70 mg/kg.; type: functional, Abdomen; how it was run: as §1

Prostaglandin G/H synthase 1, sequence (P23219 whole entry): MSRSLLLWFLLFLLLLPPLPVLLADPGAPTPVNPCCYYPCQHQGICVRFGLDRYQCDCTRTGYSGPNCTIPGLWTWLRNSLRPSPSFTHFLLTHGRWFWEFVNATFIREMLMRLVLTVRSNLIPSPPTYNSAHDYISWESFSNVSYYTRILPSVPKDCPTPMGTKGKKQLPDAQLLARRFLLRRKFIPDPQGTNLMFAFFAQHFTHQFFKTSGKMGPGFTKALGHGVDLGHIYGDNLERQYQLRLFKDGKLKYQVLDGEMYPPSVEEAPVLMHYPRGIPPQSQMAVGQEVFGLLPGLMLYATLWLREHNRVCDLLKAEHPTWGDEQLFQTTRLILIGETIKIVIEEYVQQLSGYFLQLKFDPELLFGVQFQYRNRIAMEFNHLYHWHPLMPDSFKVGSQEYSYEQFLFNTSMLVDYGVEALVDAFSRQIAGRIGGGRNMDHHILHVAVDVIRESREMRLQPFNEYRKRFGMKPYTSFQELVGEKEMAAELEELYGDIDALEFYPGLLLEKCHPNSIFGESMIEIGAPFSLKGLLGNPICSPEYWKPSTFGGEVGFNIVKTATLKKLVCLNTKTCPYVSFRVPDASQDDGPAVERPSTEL

SMILES: CC(C)(C)c1cc(C(=O)CCCC2CC2)cc2c1OCC2(C)C
- ED50 (Mus musculus [1]): 11 mg/kg

SMILES: CCCCC(=O)c1cc(C(C)(C)C)c2c(c1)C(C)(C)CO2
- Reduction (Mus musculus [2]): 38%

SMILES: CCCC(=O)c1cc(C(C)(C)C)c2c(c1)C(C)(C)CO2
- ED50 (Mus musculus [3]): 21 mg/kg

SMILES: CC(C)(O)CC(=O)c1cc(C(C)(C)C)c2c(c1)C(C)(C)CO2
- CPE index (Rattus norvegicus): 0.49

SMILES: CC(C)(C)c1cc(C(=O)CCCC2CC2)cc2c1SCC2(C)C
- CPE index (Rattus norvegicus): 0.74

SMILES: C#CCCCC(=O)c1cc2c(c(C(C)(C)C)c1)OCC2
- CPE index (Rattus norvegicus): 0.84
- Reduction (Mus musculus [2]): 67%

SMILES: CCCCC(=O)c1cc(C(C)(C)C)c2c(c1)C(C)(C)CCN2
- CPE index (Rattus norvegicus): 0.02

SMILES: O=C(CCCC1CC1)c1ccc2c(c1)CCO2
- CPE index (Rattus norvegicus): 0.13

SMILES: CCCCC(=O)c1cc(C(C)(C)C)c2c(c1)C(C)(C)CCO2
- ED50 (Mus musculus [1]): 53 mg/kg
- CPE index (Rattus norvegicus): 0.69

SMILES: CCCCC(=O)c1ccc2c(c1)CCO2
- CPE index (Rattus norvegicus): 0

SMILES: CC1(C)COc2ccc(C(=O)CCCC3CC3)cc21
- IC50 [4]: 8 µM
- IC50 [5]: 25 µM
- CPE index (Rattus norvegicus): 0.5

SMILES: CCCC(=O)c1ccc2c(c1)C(C)(C)CO2
- CPE index (Rattus norvegicus): 0.31

SMILES: CCCC(=O)c1cc(C(C)(C)C)c2c(c1)C(C)(C)CS2
- IC50 [4]: 0.15 µM
- ED50 (Mus musculus [1]): 74 mg/kg
- IC50 [5]: 1.5 µM
- CPE index (Rattus norvegicus): 1.04

SMILES: CC(C)(C)c1cc(C(=O)CCCC2CC2)cc2c1NCCC2(C)C
- CPE index (Rattus norvegicus): 0

SMILES: CCCCC(=O)c1cc2c(c(C(C)(C)C)c1)OCC2
- ED50 (Mus musculus [1]): 0.6 mg/kg
- CPE index (Rattus norvegicus): 0.69

SMILES: CN1CC(C)(C)c2cc(C(=O)CCCC3CC3)cc(C(C)(C)C)c21
- CPE index (Rattus norvegicus): 0.36

- IC50 [4]: 5 µM
- IC50 [5]: 20 µM
- IC50 [6]: 18 µM
SMILES: CCc1cc(C(=O)CCCC2CC2)cc2c1OCC2(C)C

SMILES: CCCCC(=O)c1cc(C(C)(C)C)c2c(c1)C(C)(C)CCN2C
- IC50 [4]: 0.3 µM
- IC50 [5]: 2 µM
- CPE index (Rattus norvegicus): 0.42

SMILES: CC(C)(C)c1cc(C(=O)CCCC2CC2)cc2c1OCCC2(C)C
- IC50 [4]: 3 µM
- IC50 [5]: 20 µM
- CPE index (Rattus norvegicus): 0.57
- IC50 [6]: 8 µM
- Reduction (Mus musculus [2]): 10%

SMILES: CC(C)(C)c1cc(C(=O)CCCC2CC2)cc2c1OCCC2
- CPE index (Rattus norvegicus): 0.05

SMILES: CCCCC(=O)c1cc2c(c(C(C)(C)C)c1)OCCC2
- CPE index (Rattus norvegicus): 0.21

SMILES: CC(C)(O)CC(=O)c1cc2c(c(C(C)(C)C)c1)OCC2
- ED50 (Mus musculus [1]): 21 mg/kg
- CPE index (Rattus norvegicus): 0.98

SMILES: CC(C)(O)CC(=O)c1cc2c(c(C(C)(C)C)c1)OCCC2
- CPE index (Rattus norvegicus): 0.7
- Reduction (Mus musculus [2]): 50%

SMILES: C#CCCCC(=O)c1cc2c(c(C(C)(C)C)c1)OCCC2
- CPE index (Rattus norvegicus): 1.04
- Reduction (Mus musculus [2]): 79%

SMILES: CC(C)(O)CC(=O)c1cc(C(C)(C)C)c2c(c1)C(C)(C)CCO2
- CPE index (Rattus norvegicus): 0.48

SMILES: C#CCCCC(=O)c1cc(C(C)(C)C)c2c(c1)C(C)(C)CCO2
- CPE index (Rattus norvegicus): 0.57
- Reduction (Mus musculus [2]): 46%

SMILES: CCCCC(=O)c1cc(C(C)(C)C)c2c(c1)C(C)(C)CCS2
- IC50 [4]: 0.4 µM
- IC50 [5]: 0.4 µM
- CPE index (Rattus norvegicus): 0.86
- Reduction (Mus musculus [7]): 17%

SMILES: CC(C)(O)CC(=O)c1ccc2c(c1)C(C)(C)CO2
- CPE index (Rattus norvegicus): 0.39

SMILES: CCCC(=O)c1cc(C(C)(C)C)c2c(c1)C(C)(CC)CO2 (stereo not given)
- CPE index (Rattus norvegicus): 0.68
- Reduction (Mus musculus [2]): 45%

SMILES: CC(C)(C)c1cc(C(=O)CCCC2CC2)cc2c1OCC2
- IC50 [4]: 15 µM
- ED50 (Mus musculus [1]): 6 mg/kg
- IC50 [5]: 5 µM
- CPE index (Rattus norvegicus): 0.5
- IC50 [6]: 12 µM

SMILES: CC1(C)COc2c(C3CCCC3)cc(C(=O)CCCC3CC3)cc21
- IC50 [4]: 20 µM
- IC50 [5]: > 100 µM
- CPE index (Rattus norvegicus): 0.27

SMILES: CN1CCC(C)(C)c2cc(C(=O)CCCC3CC3)cc(C(C)(C)C)c21
- CPE index (Rattus norvegicus): 0.37

SMILES: COc1ccc2cc([C@H](C)C(=O)O)ccc2c1 [NAPROXEN]
- CPE index (Rattus norvegicus): 1.06
- ED50 (Mus musculus [3]): 1.3 mg/kg

SMILES: C#CCCCC(=O)c1cc(C(C)(C)C)c(O)c(C(C)(C)C)c1 [TEBUFELONE]
- ED50 (Mus musculus [3]): 26 mg/kg
